≈ marks a conversion by molar mass, not a printed value. Calls of active or inactive are those of the source. The calls are words filed in the database; no cut-off is given here.

Holding throughout (format): functional
In assay [1] the test system is Mycobacterium tuberculosis. In words: Induction of drug resistance in Mycobacterium tuberculosis H37Ra at 10 to 16 fold MIC. The note with it: time 4-5 weeks. A digest of the protocol: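 Exponential-phase H37Ra, about 10⁷ bacteria, plated on 7H11 agar with compound at 10x and 16x MIC. Incubated 4–5 weeks at 37 °C. Frequency calculated as mutant colonies divided by total cells plated. Clones confirmed by PCR and Sanger sequencing of atp genes and rv0678.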

Assay [2] relates to Mycobacterium tuberculosis. In words: Antibacterial activity against Bedaquiline- sensitive Mycobacterium tuberculosis H37Ra harboring atpB.K179N_01 mutant incubated for 7 days by resazurin staining based microtiter assay. The note with it: time 7 day. A digest of the protocol:
(§1)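 Resazurin microtiter assay on H37Ra atpB K179N mutants and wild type, using exponential cultures diluted to OD 0.02. 3-fold serial dilution from 10 µM (0.002–10 µM), in triplicate. After 7 days, 0.02% resazurin added for 24 h, then fluorescence read (ex 530/em 590 nm). MIC taken from four-parameter variable-slope nonlinear regression.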
On the technique in general: The colour change of resazurin is a common sign of viable cells or microbes.

The subject of assay [3] is Mycobacterium tuberculosis. In words: Antibacterial activity against Bedaquiline- sensitive Mycobacterium tuberculosis H37Ra harboring atpB.K179N_02 mutant incubated for 7 days by resazurin staining based microtiter assay. As to conditions: time 7 day. An outline of the steps:
as §1

On to `COc1ccc(-c2c(NCc3ccccn3)c(=O)c2=O)cc1`, for which the outcome in assay [1] was Active. For the molecule `COc1nc2ccc(Br)cc2cc1[C@@H](c1ccccc1)[C@@](O)(CCN(C)C)c1cccc2ccccc12` [BEDAQUILINE], the MIC – broadly, the lowest concentration found to suppress growth – in assay [2] stood at 0.11 µM (≈ 0.0611 µg/mL); in assay [3] it was 0.12 µM (≈ 0.0667 µg/mL). Turning to `O=c1c(NCc2ccccn2)c(-c2ccc(N3CCCCC3)cc2)c1=O`, in assay [1], the outcome was Active.

The values are drawn from ChEMBL document CHEMBL5390255, “Expanding the squaramide library as mycobacterial ATP synthase inhibitors: Innovative synthetic pathway and biological evaluation” (Bioorg Med Chem, 2023).
